Results taken from ChEMBL document CHEMBL5724801, “EUbOPEN Chemogenomics Library - Multiplex” (2024).
“And” between values parts separate entries of the source, which are not always exact repeats. Equal entries are not always repeated.

System: Fibroblast
Assay: Multiplex assay against human fibroblast
Type: toxicity, cell-based
Outline: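 Hoechst33342, BioTracker Green Microtubule Cytoskeleton Dye, MitoTracker Red and Annexin V Alexa Fluor 680 were added to live cells at seeding, and imaging on a CQ1 microscope at 37°C and 5% CO2 followed compound addition. Gating by CellPathfinder machine learning separated cells into Hoechst high-intensity objects or normal cells, then normal cells into healthy, pyknosed or fragmented nuclei, then pyknosed cells into mitotic or apoptotic. Per cents of healthy-nucleus cells are reported for the tubulin, mitochondrial-mass and membrane-permeability phenotypes.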

[1] = 12 h, 1 µM, compound concentration 1 uM
[2] = 12 h, 10 µM, compound concentration 10 uM
[3] = 24 h, 1 µM, compound concentration 1 uM
[4] = 24 h, 10 µM, compound concentration 10 uM
[5] = 48 h, 1 µM, compound concentration 1 uM
[6] = 48 h, 10 µM, compound concentration 10 uM

SMILES: Cc1ccc(/C(=C\CN2CCCC2)c2ccccn2)cc1 [TRIPROLIDINE]
- Population Apoptotic (%) [1]: 52% and 41%
- Population Fragmented Nuclei (%) [1]: 17% and 28%
- Population Healthy Nuclei (%) [1]: 64% and 45%
- Population Hoechst High Intensity Objects (%) [1]: 3% and 4%
- Population Membrane Permeable-Phenotype (%) [1]: 0% and 1%
- Population Mitochondria Different-Phenotype (%) [1]: 9%
- Population Mitotic Cells (%) [1]: 47% and 58%
- Population Normal (%) [1]: 96% and 95%
- Population Pyknosed Nuclei (%) [1]: 18% and 25%
- Population Tubulin-Different-Phenotype (%) [1]: 29% and 60%
- Total Cell Count [1]: 119 and 127
- Population Apoptotic (%) [2]: 57% and 50%
- Population Fragmented Nuclei (%) [2]: 14% and 26%
- Population Healthy Nuclei (%) [2]: 64% and 52%
- Population Hoechst High Intensity Objects (%) [2]: 2%
- Population Membrane Permeable-Phenotype (%) [2]: 0% and 9%
- Population Mitochondria Different-Phenotype (%) [2]: 5% and 9%
- Population Mitotic Cells (%) [2]: 42% and 50%
- Population Normal (%) [2]: 97%
- Population Pyknosed Nuclei (%) [2]: 20% and 21%
- Population Tubulin-Different-Phenotype (%) [2]: 44% and 59%
- Total Cell Count [2]: 139 and 141
- Population Apoptotic (%) [3]: 43% and 46%
- Population Fragmented Nuclei (%) [3]: 17% and 29%
- Population Healthy Nuclei (%) [3]: 69% and 43%
- Population Hoechst High Intensity Objects (%) [3]: 4% and 9%
- Population Membrane Permeable-Phenotype (%) [3]: 1% and 6%
- Population Mitochondria Different-Phenotype (%) [3]: 3% and 6%
- Population Mitotic Cells (%) [3]: 56% and 53%
- Population Normal (%) [3]: 95% and 90%
- Population Pyknosed Nuclei (%) [3]: 13% and 27%
- Population Tubulin-Different-Phenotype (%) [3]: 23% and 64%
- Total Cell Count [3]: 128 and 121
- Population Apoptotic (%) [4]: 47% and 58%
- Population Fragmented Nuclei (%) [4]: 15% and 29%
- Population Healthy Nuclei (%) [4]: 68% and 52%
- Population Hoechst High Intensity Objects (%) [4]: 4% and 2%
- Population Membrane Permeable-Phenotype (%) [4]: 0% and 6%
- Population Mitochondria Different-Phenotype (%) [4]: 3% and 12%
- Population Mitotic Cells (%) [4]: 52% and 41%
- Population Normal (%) [4]: 95% and 97%
- Population Pyknosed Nuclei (%) [4]: 15% and 17%
- Population Tubulin-Different-Phenotype (%) [4]: 41% and 62%
- Total Cell Count [4]: 142 and 141
- Population Apoptotic (%) [5]: 54% and 52%
- Population Fragmented Nuclei (%) [5]: 26% and 29%
- Population Healthy Nuclei (%) [5]: 65% and 48%
- Population Hoechst High Intensity Objects (%) [5]: 3% and 7%
- Population Membrane Permeable-Phenotype (%) [5]: 1% and 7%
- Population Mitochondria Different-Phenotype (%) [5]: 2% and 10%
- Population Mitotic Cells (%) [5]: 45% and 48%
- Population Normal (%) [5]: 96% and 92%
- Population Pyknosed Nuclei (%) [5]: 8% and 21%
- Population Tubulin-Different-Phenotype (%) [5]: 31% and 57%
- Total Cell Count [5]: 135 and 124
- Population Apoptotic (%) [6]: 38% and 42%
- Population Fragmented Nuclei (%) [6]: 20% and 32%
- Population Healthy Nuclei (%) [6]: 69% and 56%
- Population Hoechst High Intensity Objects (%) [6]: 7% and 5%
- Population Membrane Permeable-Phenotype (%) [6]: 1% and 5%
- Population Mitochondria Different-Phenotype (%) [6]: 6% and 9%
- Population Mitotic Cells (%) [6]: 61% and 57%
- Population Normal (%) [6]: 92% and 94%
- Population Pyknosed Nuclei (%) [6]: 9% and 10%
- Population Tubulin-Different-Phenotype (%) [6]: 35% and 54%
- Total Cell Count [6]: 142 and 140
